In one data set the target is T1, Insulin-degrading enzyme (Mus musculus, UniProt Q9JHR7).
T1 sequence (Q9JHR7 whole entry): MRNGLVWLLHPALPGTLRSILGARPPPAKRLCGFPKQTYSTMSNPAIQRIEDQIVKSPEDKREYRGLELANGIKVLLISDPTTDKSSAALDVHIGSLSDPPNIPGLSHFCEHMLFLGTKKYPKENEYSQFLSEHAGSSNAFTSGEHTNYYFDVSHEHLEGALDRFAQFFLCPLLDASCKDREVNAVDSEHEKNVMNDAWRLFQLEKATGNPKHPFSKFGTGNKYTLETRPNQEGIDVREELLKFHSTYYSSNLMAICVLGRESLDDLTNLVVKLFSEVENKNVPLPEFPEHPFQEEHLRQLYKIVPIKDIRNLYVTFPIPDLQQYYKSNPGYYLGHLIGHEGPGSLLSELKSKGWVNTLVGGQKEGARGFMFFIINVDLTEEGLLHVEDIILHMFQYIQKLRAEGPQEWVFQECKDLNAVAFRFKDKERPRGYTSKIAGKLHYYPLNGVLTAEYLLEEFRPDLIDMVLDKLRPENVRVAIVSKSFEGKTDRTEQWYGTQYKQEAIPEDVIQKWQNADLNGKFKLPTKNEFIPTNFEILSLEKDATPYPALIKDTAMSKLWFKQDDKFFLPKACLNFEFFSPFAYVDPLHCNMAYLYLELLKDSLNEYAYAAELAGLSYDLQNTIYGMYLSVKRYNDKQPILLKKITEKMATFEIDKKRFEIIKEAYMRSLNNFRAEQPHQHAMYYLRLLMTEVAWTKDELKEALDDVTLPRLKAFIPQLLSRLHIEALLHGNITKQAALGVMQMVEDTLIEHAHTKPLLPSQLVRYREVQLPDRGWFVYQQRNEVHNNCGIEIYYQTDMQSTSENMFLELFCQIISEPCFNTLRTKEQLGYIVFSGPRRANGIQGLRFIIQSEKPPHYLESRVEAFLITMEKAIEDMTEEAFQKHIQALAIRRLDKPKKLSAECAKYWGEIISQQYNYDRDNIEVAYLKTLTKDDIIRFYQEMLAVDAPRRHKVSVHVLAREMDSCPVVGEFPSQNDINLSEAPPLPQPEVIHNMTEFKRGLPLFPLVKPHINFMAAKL
The data set is described as follows: Inhibition of mouse His-tagged IDE (42 to 1019 residues) using fluorophore/quencher-tagged RPPGFSAFK(Dnp)-OH peptide as substrate preincubated for 10 mins followed by substrate addition measured over 5 mins by TR-FRET assay.

A short description of data set [1]: Selectivity ratio of IC50 for ECE-1 (unknown origin) to IC50 for mouse His-tagged IDE (42 to 1019 residues).
A further data set concerns HeLa. The data set is described as follows: Cytotoxicity against human HeLa cells assessed as reduction in cell viability at <300 uM after 24 hrs at 310 K by MTT assay. The class given is cell-based. An outline of the steps:
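HeLa cells were grown overnight in DMEM with 10% FBS, then exposed to serial dilutions starting at 300 μM in medium with 5% FBS for 24 h at 310 K under 5% CO2. MTT was added for a further 4 h and formazan absorbance read at 490 nm. Three independent experiments in duplicate.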

Data set [2] addresses Insulin-degrading enzyme (Homo sapiens) (UniProt P14735). The data set is described as follows: Inhibition of IDE (unknown origin) assessed as potentiation of insulin-induced AKT phosphorylation in rat skeletal muscle cells at 100 uM preincubated up to 12 hrs followed by insulin addition and measured after 10 mins by Western blot analysis. The class given is cell-based. The method, boiled down:
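Rat skeletal muscle cells were treated with 100 nM IDE plus peptide, for 10 min or at time points up to 24 h with 100 μM. Insulin (10 nM) was then added for 10 min. RIPA lysates were run on 10% SDS-PAGE and blotted for pAKT and AKT with GAPDH as loading control. Densitometry on three regions, two-tailed t test.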
A general note: A western blot detects proteins with antibodies after separation by electrophoresis.

Data set [3] relates to Mus musculus. Put plainly: Toxicity in lean C57BL/6J mouse assessed as behavioral changes at 80 mg/kg, ip. To be noted: in vivo. The class given is organism-based. An outline of the steps:
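Male lean C57BL/6J mice (13–15 weeks) received 80 mg kg−1 i.p. or PBS vehicle (n = 6 each). Behaviour and body weight were monitored.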

Data set [4] has as its system Mus musculus. Put plainly: Effect on glucose levels in lean C57BL/6J mouse at 80 mg/kg, ip administered 30 min prior to glucose stimulation measured up to 120 min […]. The class given is ADME, organism-based. The settings on record: in vivo.
For data set [5], the system named is Mus musculus. The data set is described as follows: Hypoglycemic activity in lean C57BL/6J mouse at 80 mg/kg, ip administered 30 min prior to insulin injection measured up to 75 mins post insulin injection by ITT. The class given is functional, organism-based. The method, boiled down:
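Lean male mice were fasted 6 h, then given 80 mg kg−1 i.p. or PBS (n = 6) 30 min before subcutaneous insulin (0.25 U kg−1 in saline). Tail blood glucose was read at −30 to 75 min. Mean ± SEM, two-tailed t test, repeated three times.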

Data set [6] has as its system Mus musculus. Put plainly: Effect on basal beta-endrophins levels in lean C57BL/6J mouse at 80 mg/kg, ip after 30 to 120 mins post injection by ELISA. The class given is ADME, organism-based. The settings on record: in vivo. The method, boiled down:
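Male lean C57BL/6J mice received 80 mg kg−1 i.p. (n = 5) or PBS. At 30 or 120 min, heparinized blood was taken from tail or eye socket and spun to plasma. Insulin (5 μL plasma), C-peptide, glucagon, beta-endorphin and TNF alpha (10 μL each) were measured by ultrasensitive ELISA. Mean ± SEM, two-tailed t test.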
A general note: In an ELISA, binding on a coated surface is turned into a signal by an enzyme label.

The test system of data set [7] is Mus musculus. The data set is described as follows: Effect on amyloid beta (1-40) levels in lean C57BL/6J mouse brain at 80 mg/kg, ip administered per another day measured after 4 hrs to 11 days post injection by ELISA. The class given is ADME, organism-based. To be noted: in vivo. An outline of the steps: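 Male lean C57BL/6J mice received 80 mg kg−1 i.p. every other day (n = 5) or PBS vehicle. Brains (~350 mg) were Dounce-homogenized in PBS with 1 mM PMSF and spun at 13,000 rpm for 30 min at 277 K. Supernatant Aβ(1–40) was measured by ELISA at 4 h, 24 h, 7 days and 11 days. Mean ± SEM, two-tailed t test.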

The nature of data set [8]: Drug uptake in brain parenchyma of lean C57BL/6J mouse at 40 mg/kg, iv using cy5-labeled compound by two-photon microscopic analysis. The settings on record: in vivo.

These results are taken from ChEMBL document CHEMBL4196173, “Stabilized β-Hairpin Peptide Inhibits Insulin Degrading Enzyme” (J Med Chem, 2018).

Structures are written as SMILES. Active and inactive are the calls of the source. The calls are words filed in the database; no cut-off is given here.

Chain of Insulin-degrading enzyme (Homo sapiens) (P14735 whole entry): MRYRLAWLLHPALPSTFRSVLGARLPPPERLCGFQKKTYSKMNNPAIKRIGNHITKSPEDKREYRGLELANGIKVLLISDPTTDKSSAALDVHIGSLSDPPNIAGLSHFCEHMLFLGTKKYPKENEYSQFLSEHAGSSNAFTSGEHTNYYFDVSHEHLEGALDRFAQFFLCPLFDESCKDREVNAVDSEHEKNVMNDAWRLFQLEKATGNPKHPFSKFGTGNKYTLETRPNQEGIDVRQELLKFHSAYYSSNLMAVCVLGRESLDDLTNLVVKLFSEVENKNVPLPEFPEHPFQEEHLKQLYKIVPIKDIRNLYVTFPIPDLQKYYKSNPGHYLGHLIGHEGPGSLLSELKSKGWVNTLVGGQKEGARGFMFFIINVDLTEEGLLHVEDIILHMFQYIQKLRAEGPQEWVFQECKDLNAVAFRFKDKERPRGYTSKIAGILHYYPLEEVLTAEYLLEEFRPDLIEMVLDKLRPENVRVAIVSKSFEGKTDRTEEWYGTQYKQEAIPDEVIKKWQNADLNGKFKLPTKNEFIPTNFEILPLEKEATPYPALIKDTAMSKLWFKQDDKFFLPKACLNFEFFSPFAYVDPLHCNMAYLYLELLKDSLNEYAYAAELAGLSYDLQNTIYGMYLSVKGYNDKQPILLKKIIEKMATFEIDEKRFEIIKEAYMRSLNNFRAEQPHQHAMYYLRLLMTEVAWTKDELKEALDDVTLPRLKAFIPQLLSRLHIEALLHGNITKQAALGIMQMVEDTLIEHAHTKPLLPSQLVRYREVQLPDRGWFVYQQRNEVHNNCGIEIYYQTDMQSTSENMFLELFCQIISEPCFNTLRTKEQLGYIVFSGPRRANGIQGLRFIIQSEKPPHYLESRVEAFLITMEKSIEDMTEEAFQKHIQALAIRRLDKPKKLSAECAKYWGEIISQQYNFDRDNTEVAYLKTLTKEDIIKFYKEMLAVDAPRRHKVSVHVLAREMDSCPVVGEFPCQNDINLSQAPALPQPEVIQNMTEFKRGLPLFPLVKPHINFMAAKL

By IC50 is commonly meant the concentration at which inhibition is half-maximal. Lower therefore signals greater potency in that assay. In turn, `CC(=O)N[C@@H](CCC(=O)O)C(=O)N[C@@H](Cc1c[nH]c2ccccc12)C(=O)N[C@@H](CCCNC(=N)N)C(=O)N[C@@H](Cc1ccccc1)C(=O)N[C@H]1CC(=O)NC[C@@H](C(=O)N[C@@H](CC(C)C)C(=O)N[C@@H](Cc2ccc(O)cc2)C(=O)N[C@@H](CC(C)C)C(=O)N[C@H](C(=O)N[C@@H](CS)C(=O)NCC(N)=O)C(C)C)NC(=O)[C@H](CCC(=O)O)NC(=O)[C@@H]2CCCN2C(=O)[C@H]2CCCN2C(=O)CNC1=O` showed an IC50 on Insulin-degrading enzyme of 22 nM. Also, in data set [1], the Ratio IC50 was over 1000. For the same molecule, the Activity entry with HeLa, with Mus musculus [3], with Mus musculus [4], with Mus musculus [6] and in the data set with Mus musculus [7] was “Non-Toxic” in each case. In data set [2], the inhibition result was “Active”. Also, in the data set with Mus musculus [5], the result was Active. The Drug uptake entry in data set [8] is on record as “Not Active”.
